Publication PMC6287413 (Drug Design, Development and Therapy, 2018)
Where a SMILES comes first, the peptide text is derived from it.

Each compound was assayed against T1, PTP1B (Homo sapiens, UniProt P18031) (assay: Inhibitory activity analysis with recombinant PTP1B phosphatase).
T1 sequence (P18031 1-435): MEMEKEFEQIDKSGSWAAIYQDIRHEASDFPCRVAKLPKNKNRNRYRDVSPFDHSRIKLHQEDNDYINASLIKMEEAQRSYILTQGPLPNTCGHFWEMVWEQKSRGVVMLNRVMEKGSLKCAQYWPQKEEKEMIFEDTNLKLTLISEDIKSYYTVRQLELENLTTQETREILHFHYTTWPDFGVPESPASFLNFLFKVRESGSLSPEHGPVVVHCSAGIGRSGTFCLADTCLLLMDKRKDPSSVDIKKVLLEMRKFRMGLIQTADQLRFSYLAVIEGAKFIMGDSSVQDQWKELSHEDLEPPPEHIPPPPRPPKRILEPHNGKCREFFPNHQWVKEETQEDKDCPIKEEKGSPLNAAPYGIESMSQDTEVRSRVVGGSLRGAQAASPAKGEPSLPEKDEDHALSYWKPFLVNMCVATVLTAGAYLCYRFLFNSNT
Format: biochemical
Method in brief: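 Recombinant phosphatase at 1.5 µg/mL […] final in 10 mM HEPES, pH 7.4. Each enzyme was left untreated (control) or treated with peptide solutions over a range of concentrations and incubation times, at 37°C. Para-nitrophenyl phosphate (2 mM) was the chromogenic substrate, read at 405 nm. Every experiment was run three or more times.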

IC50 [µM] | SMILES
52.6 ± 3.7 | N[C@@H](CC(=O)O)C(=O)N[C@@H](Cc1ccccc1)C(=O)O [Asp-Phe] (H-Asp-Phe-OH)
255 ± 29.4 | N[C@@H](Cc1ccccc1)C(=O)N[C@@H](CC(=O)O)C(=O)N[C@@H](Cc1ccccc1)C(=O)O [Phe-Asp-Phe] (H-Phe-Asp-Phe-OH)
52.1 ± 1.4 | N[C@@H](Cc1ccccc1)C(=O)N[C@@H](CC(=O)O)C(=O)O [Phe-Asp] (H-Phe-Asp-OH)
104 ± 15.9 | N[C@@H](Cc1ccccc1)C(=O)N[C@@H](Cc1ccccc1)C(=O)N[C@@H](CC(=O)O)C(=O)O [Phe-Phe-Asp] (H-Phe-Phe-Asp-OH)
